The values below come from ChEMBL document CHEMBL1144043, “Second-generation aspirin and indomethacin prodrugs possessing an O(2)-(acetoxymethyl)-1-(2-carboxypyrrolidin-1-yl)diazenium-1,2-diolate nitric oxide donor moiety: design, synthesis, biological evaluation, and nitric oxide release studies” (J Med Chem, 2008).

Data set [1] deals with Rattus norvegicus. In words: Antiinflammatory activity against carrageenan-induced foot paw edema in rat. Format: functional. In short, it runs like this: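 Carrageenan-induced rat paw edema after oral administration; ED50 taken as the dose lowering the inflammatory response by 50% in the group of animals (n = 4).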
The subject of data set [2] is Rattus norvegicus. The experiment in a line: Analgesic activity against sodium chloride-induced abdominal constriction in rat at 84 umol/kg, po after 30 mins. The class given is functional, Abdomen. Put shortly:
(§1)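 4% NaCl-induced writhing (abdominal constriction) assay in rats after oral dosing; writhing inhibition scored at 30 and 60 min post-dose; reported as % inhibition, mean ± SEM, n = 4.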

The subject of data set [3] is Rattus norvegicus. In words: Analgesic activity against sodium chloride-induced abdominal constriction in rat at 84 umol/kg, po after 60 mins. Format: functional, Abdomen. In short, it runs like this:
as §1

Data set [4] relates to Rattus norvegicus. The experiment in a line: Toxicity in rat assessed as ulcer index at 0.08 mmol/kg, po after 6 hrs. The class given is organism-based. The conditions noted are these: in vivo. In short, it runs like this:
(§2)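 Rats fasted 24 h (water allowed) were dosed orally in 1.7 mL 1% methylcellulose; vehicle controls received the same. Stomachs were removed 6 h later after CO2 euthanasia. Ulcer index is the summed ulcer length (mm) per stomach averaged over n = 4, given as mean ± SEM.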

In data set [5] the test system is Rattus norvegicus. In words: Analgesic activity against sodium chloride-induced abdominal constriction in rat at 277 umol/kg, po after 30 mins. The class given is functional, Abdomen. Put shortly: as §1
Data set [6] concerns Rattus norvegicus. In words: Analgesic activity against sodium chloride-induced abdominal constriction in rat at 277 umol/kg, po after 60 mins. Format: functional, Abdomen. In short, it runs like this: as §1
Data set [7] has as its system Rattus norvegicus. In words: Toxicity in rat assessed as ulcer index at 1.38 mmol/kg, po after 6 hrs. The class given is organism-based. Particulars: in vivo. Put shortly:
as §2

The subject of data set [8] is Rattus norvegicus. In words: Analgesic activity against sodium chloride-induced abdominal constriction in rat at 68 umol/kg, po after 30 mins. The class given is functional, Abdomen. In short, it runs like this: as §1
Data set [9] deals with Rattus norvegicus. The experiment in a line: Analgesic activity against sodium chloride-induced abdominal constriction in rat at 68 umol/kg, po after 60 mins. Format: functional, Abdomen. Put shortly:
as §1

Data set [10] is described as follows: Effect on nitric oxide release in phosphate-buffered solution at pH 7.4 by Sievers nitric oxide analyzer. Format: functional. Put shortly:
(§3)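 Compound in DMSO injected into a sealed cell holding deoxygenated 0.1 M phosphate buffer (3 mL, pH 7.4) with 50 µM DTPA at 37 °C. NO is carried by N2 purge to a chemiluminescence analyzer, and AUC is converted with a calibration curve to mol NO/mol compound. The time to about 50% of theoretical NO is read graphically from time vs mol NO/min curves.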

Data set [11] is described as follows: Effect on nitric oxide release in phosphate-buffered solution in presence of porcine liver esterase by Sievers nitric oxide analyzer. The class given is functional. In short, it runs like this:
(§4)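 Porcine liver esterase (29 units, suspension in 3.2 M ammonium sulfate) in phosphate buffer (3 mL) at pH 8.0, 37 °C; compound injected as a DMSO solution. NO is swept by N2 to a chemiluminescence analyzer and AUC is quantified against a calibration curve. The time to more than 90% of theoretical NO is read graphically from time vs mol NO/min curves.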

Data set [12] in a line: Effect on nitric oxide release phosphate-buffered solution assessed as time required to detect about 50% of NO/mol of compound by Sievers nitric oxide analyzer. Format: functional. Put shortly: as §3
Data set [13] in a line: Effect on nitric oxide release assessed as time required to detect more than 90% of NO/mol of compound by Sievers nitric oxide analyzer. Format: functional. Put shortly: as §4
The test system of data set [14] is Rattus norvegicus. In words: Analgesic activity against sodium chloride-induced abdominal constriction in rat at 48 umol/kg, po after 30 mins. The class given is functional, Abdomen. Put shortly: as §1
Data set [15] relates to Rattus norvegicus. The experiment in a line: Analgesic activity against sodium chloride-induced abdominal constriction in rat at 48 umol/kg, po after 60 mins. The class given is functional, Abdomen. Put shortly: as §1

The ED50 is the dose at which the effect has come halfway, by size or by number of responders. Read a high ED50 as weaker potency. Molecule `COc1ccc2c(c1)c(CC(=O)O)c(C)n2C(=O)c1ccc(Cl)cc1` [INDOMETHACIN] came in with an ED50 in the data set with Rattus norvegicus [1] of 11.8 µmol/kg. Also, the Activity in the data set on Rattus norvegicus [2] was determined as 51.8%; with Rattus norvegicus [3], 67.6%. The UI in the data set with Rattus norvegicus [4] stood at 64.5.

`CC(=O)Oc1ccccc1C(=O)O` [ASPIRIN] returned an ED50 with Rattus norvegicus [1] of 710 µmol/kg. Further, the Activity in the data set with Rattus norvegicus [5] was determined as 56.5%; in the data set with Rattus norvegicus [6] it was 64.3%. For the same molecule, the UI in the data set with Rattus norvegicus [7] turned out to be 51.4.

In the data set on Rattus norvegicus [1], `CC(=O)OCO/N=[N+](\[O-])N1CCC[C@H]1C(=O)OCOC(=O)c1ccccc1OC(C)=O` yielded an ED50 of 314 µmol/kg. Moreover, the Activity in the data set with Rattus norvegicus [8] came out at 24.6%; with Rattus norvegicus [9], 65.8%; in [10] it was 1.1; in data set [11] it was 1.9. The TIME was determined as 43 h in data set [12] and 0.04 h in data set [13]. Also, the UI in the data set with Rattus norvegicus [7] stood at 0.75.

`COc1ccc2c(c1)c(CC(=O)OCOC(=O)[C@@H]1CCCN1/[N+]([O-])=N/OCOC(C)=O)c(C)n2C(=O)c1ccc(Cl)cc1`: the ED50 in the data set with Rattus norvegicus [1] was determined as 18.5 µmol/kg. Also, the Activity in the data set with Rattus norvegicus [14] amounted to 36.3%; in the data set on Rattus norvegicus [15], 61.5%; in data set [10], 1.1; in [11], 1.8. Also, the TIME in data set [12] worked out at 45 h; in data set [13], 0.0533 h. Besides, the UI in the data set with Rattus norvegicus [4] was determined as 0.

Turning to `O=C(O)[C@@H]1CCCN1/[N+]([O-])=N/O`, the Activity in data set [10] was determined as 2. Besides, in data set [13], the TIME was found to be 0.0005 h.
